Data on two compounds can be found in ChEMBL document CHEMBL1137720, “New acyclic nucleosides analogues as potential analgesic, anti-inflammatory, anti-oxidant and anti-microbial derived from pyrimido[4,5-b]quinolines” (2009).

The test system of experiment [1] is Rattus norvegicus. Description: Antiinflammatory activity in Sprague-Dawley rat assessed as inhibition of carrageenan-induced paw edema at 10 mg/kg, po after 4 hrs. In kind it is functional. Summed up:
(§1)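 Adult female Sprague-Dawley rats, 150–180 g, were used (n = 6 per group). Paw volume increase after carrageenan was read at 1, 2, 3 and 4 h. % edema inhibition was calculated against untreated controls. The reference drug was given orally at 10 mg/kg as an aqueous suspension.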
(In general: Carrageenan injected into the paw causes an acute inflammation.)

Experiment [2] has as its system Rattus norvegicus. Put plainly: Antiinflammatory activity in Sprague-Dawley rat assessed as inhibition of carrageenan-induced paw edema at 10 mg/kg, po after 1 hr. The experiment is classed as functional. Summed up:
as §1

The test system of experiment [3] is Rattus norvegicus. Put plainly: Antiinflammatory activity in Sprague-Dawley rat assessed as inhibition of carrageenan-induced paw edema at 10 mg/kg, po after 3 hrs. The experiment is classed as functional. Summed up: as §1
Experiment [4] is filed under the species Rattus norvegicus. Description: animal or person. Conditions: Sprague-Dawley, po, 2 h, read-out: INH.
Experiment [5] relates to Rattus norvegicus. Put plainly: Antiinflammatory activity in Sprague-Dawley rat assessed as inhibition of carrageenan-induced paw edema after 4 hrs. The experiment is classed as functional. Summed up: as §1
Experiment [6] is filed under the species Mus musculus. Put plainly: Analgesic activity in Swiss mouse assessed as reaction time after 30 mins by hot plate test. In kind it is functional. Summed up:
(§2)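 Swiss mice of both sexes, 25–30 g, were housed at 22 ± 1 °C on a 12 h light/dark cycle with free access to diet and water. Hot-plate testing followed Turner's method.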
(In general: In hot-plate and tail-flick tests a longer latency is read as antinociception.)

The species entered for experiment [7] is Mus musculus. Description: Analgesic activity in Swiss mouse assessed as reaction time after 60 mins by hot plate test. The experiment is classed as functional. Summed up:
as §2

For experiment [8], the species on record is Mus musculus. Description: Analgesic activity in Swiss mouse assessed as reaction time after 90 mins by hot plate test. The experiment is classed as functional. Summed up: as §2
A short description of experiment [9]: Antioxidant activity in Sprague-Dawley rat erythrocytes assessed as ABTS-induced hemolysis after 1 hr. The experiment is classed as functional, Erythrocyte. Also noted: concentration or dose not given beside the values.
Experiment [10] can be described thus: Antioxidant activity assessed as inhibition of ABTS-oxidation in 0.1 M phosphate buffer at pH 7. In kind it is functional. Summed up:
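ABTS (60 µM, 2 mL) was mixed with MnO2 (25 mg/mL) in 0.1 M phosphate buffer pH 7, then shaken, centrifuged and filtered. Radical solution A734 was set to about 0.5. MeOH/buffer served as negative control.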

For another experiment, the system named is Nucleic Acid. Put plainly: Inhibition of bleomycin-induced DNA damage assessed as absorbance at 532 nm after 1 hr at 37 degC. In kind it is nucleic-acid assay. Summed up:
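The 0.5 mL reaction contained calf thymus DNA (0.5 mg/mL), bleomycin sulfate (0.05 mg/mL), MgCl2 (5 mM), FeCl3 (50 µM) and compound at varying concentrations. After 1 h at 37 °C, the reaction was stopped with EDTA. TBA (1%) and HCl (25%) were added, followed by 10 min at 80 °C. After centrifugation, DNA damage was read as A532.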

For the next experiment, the system named is Escherichia coli. Description: Antibacterial activity against Escherichia coli ATCC 23566 at 100 ug/disk after 24 to 48 hrs by agar disk diffusion method. The experiment is classed as functional. To be noted: read-out: DIZ. Summed up: (§3)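 Agar disc diffusion used sterile 5 mm filter-paper discs loaded with 100 µg per disc, with DMSO as solvent. Plates were incubated 24–28 h at 37 °C and inhibition zone diameters measured: 6–10 mm slight, 11–15 mm moderate, >15 mm high. For MIC, discs carried varying amounts, and MIC was the lowest amount giving no visible growth.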
Background: In agar diffusion tests the substance spreads into inoculated agar from a disc or well.

The test system of another experiment is Pseudomonas aeruginosa. Put plainly: Antibacterial activity against Pseudomonas aeruginosa ATCC 10145 at 100 ug/disk after 24 to 48 hrs by agar disk diffusion method. In kind it is functional. Conditions: read-out: DIZ. Summed up:
as §3

The subject of another experiment is Staphylococcus aureus. Description: Antibacterial activity against Staphylococcus aureus ATCC 25923 at 100 ug/disk after 24 to 48 hrs by agar disk diffusion method. The experiment is classed as functional. Conditions: read-out: DIZ. Summed up: as §3
In another experiment the test system is Candida albicans. Description: Antimicrobial activity against Candida albicans ATCC 14053 at 100 ug/disk after 5 days by agar disk diffusion method. In kind it is functional. Conditions: ATCC 14053, 120 h, read-out: DIZ.
The test system of the next experiment is Aspergillus fumigatus. Put plainly: Antimicrobial activity against Aspergillus fumigatus ATCC 96918 at 100 ug/disk after 5 days by agar disk diffusion method. Conditions: ATCC 96918, 120 h, read-out: DIZ. In kind it is functional.
In experiment [11] the test system is Rattus norvegicus. Description: Antiinflammatory activity in Sprague-Dawley rat assessed as inhibition of carrageenan-induced paw edema after 1 hr. In kind it is functional. Summed up:
as §1

In experiment [12] the test system is Rattus norvegicus. Description: Antiinflammatory activity in Sprague-Dawley rat assessed as inhibition of carrageenan-induced paw edema after 2 hrs. In kind it is functional. Summed up: as §1
Experiment [13] deals with Rattus norvegicus. Put plainly: Antiinflammatory activity in Sprague-Dawley rat assessed as inhibition of carrageenan-induced paw edema after 3 hrs. In kind it is functional. Summed up: as §1

Regarding `COc1ccc2c(c1)c(CC(=O)O)c(C)n2C(=O)c1ccc(Cl)cc1` [INDOMETHACIN], the inhibition in vivo at 10 mg/kg in the experiment on Rattus norvegicus [1] is 57.8%; in the experiment on Rattus norvegicus [2], 50%; with Rattus norvegicus [3], 65.2%; in the experiment listed under Rattus norvegicus [4], 58%.

As usually defined, the inhibition is the drop in the measured response relative to a control, in per cent. As to `O=c1c2c(-c3ccc(Cl)cc3)c3c(nc2nc2[nH]nc([C@@H](O)[C@H](O)[C@H](O)CO)n12)/C(=C/c1ccc(Cl)cc1)CCC3`, the “inhibition (INH)” value with Rattus norvegicus [5] turned out to be 46.67%; in the experiment on Rattus norvegicus [11] it was 40.62%; with Rattus norvegicus [12], 52%; in the experiment on Rattus norvegicus [13], 45.31%. In addition, the Activity amounted to 3.6 s in the experiment listed under Mus musculus [6], 5.933 s in the experiment listed under Mus musculus [7], 8.433 s in the experiment filed under Mus musculus [8] and 3.51% in [9]. Moreover, in experiment [10], the inhibition was 66.7%. Further, the deltaA in the experiment with Nucleic Acid is 0.05. Further, the zone of inhibition at 100 µg/disc with Escherichia coli amounted to 20 mm; with Pseudomonas aeruginosa, 19 mm; in the experiment on Staphylococcus aureus it was 20 mm; with Candida albicans, 12 mm; in the experiment on Aspergillus fumigatus, 16 mm.
